Published values pooled from the literature.
Protocols differ between the studies behind these lines. pEC50, pKd, pKi: −log10 of the molar value.
Tspo: Translocator protein (Tspo, Rattus norvegicus, UniProt P16257)
Melanocortin receptor 4: Melanocortin receptor 4 (Mus musculus, UniProt P56450)

SMILES	target	test	measurement	value
CCOC(=O)[C@@]12C[C@@H]1[C@@H](n1ccc3c(NC4CC4)nc(C#Cc4ccccc4)nc31)[C@H](O)[C@@H]2O	Tspo	ligand displacement, radioligand	pKi	< 5.00
CC/C=C\C/C=C\C/C=C\C/C=C\C/C=C\CCCC(=O)O	Peroxisome proliferator-activated receptor delta (PPARD, Homo sapiens, UniProt Q03181)	reporter gene, agonist, luciferase	pEC50	4.04
CNC(=O)[C@@]12C[C@@H]1[C@@H](n1cnc3c(NC)nc(C#Cc4ccccc4)nc31)[C@H](O)[C@@H]2O	Tspo	ligand displacement, radioligand	pKi	< 5.00
CSCC[C@H](N)C(=O)NCC(=O)N[C@@H](Cc1c[nH]cn1)C(=O)N[C@@H](Cc1ccccc1)C(=O)N[C@@H](CCCNC(=N)N)C(=O)N[C@@H](Cc1c[nH]c2ccccc12)C(=O)O	Melanocortin receptor 4	reporter gene, agonist	pEC50	4.38
O=C(OC[C@H]1O[C@@H](OC(=O)c2cc(O)c(O)c(OC(=O)c3cc(O)c(O)c(O)c3)c2)[C@H](OC(=O)c2cc(O)c(O)c(OC(=O)c3cc(O)c(O)c(O)c3)c2)[C@@H](OC(=O)c2cc(O)c(O)c(OC(=O)c3cc(O)c(O)c(O)c3)c2)[C@@H]1OC(=O)c1cc(O)c(O)c(OC(=O)c2cc(O)c(O)c(O)c2)c1)c1cc(O)c(O)c(OC(=O)c2cc(O)c(O)c(O)c2)c1	Replicase polyprotein 1ab, main protease (rep, Severe acute respiratory syndrome coronavirus 2, UniProt P0DTD1)	binding, SPR	pKd	5.96
N=C(N)NCCC[C@H](NC(=O)[C@H](CC(=O)O)NC(=O)[C@H](Cc1c[nH]c2ccccc12)NC(=O)[C@H](CCCNC(=N)N)NC(=O)[C@@H](N)Cc1ccccc1)C(=O)N[C@@H](Cc1ccccc1)C(=O)NCC(=O)O	Melanocortin receptor 4	reporter gene, agonist	pEC50	4.32
CNC(=O)[C@@]12C[C@@H]1[C@@H](n1cnc3c(NCc4cccc(Cl)c4)nc(Cl)nc31)[C@H](O)[C@@H]2O	Tspo	ligand displacement, radioligand	pKi	< 5.00
O=C(Nc1ccncc1)c1cn(Cc2ccc(Cl)c(Cl)c2)c(=O)c2cnn(C3CCNCC3)c12	Fascin (FSCN1, Homo sapiens, UniProt Q16658)	binding, ITC	pKd	7.35
CNC(=O)[C@@]12C[C@@H]1[C@@H](n1cnc3c(NC4CC4c4ccccc4)nc(C#Cc4ccccc4)nc31)[C@H](O)[C@@H]2O (mixture of isomers)	Tspo	ligand displacement, radioligand	pKi	< 5.00
N=C(N)NCCC[C@H](NC(=O)[C@@H](N)CC(=O)O)C(=O)N[C@@H](Cc1ccccc1)C(=O)O	Melanocortin receptor 4	reporter gene, agonist	pEC50	< 4.00
Cc1cnc(-c2ccc(-c3ccc(NC(=O)Nc4c(F)cc(F)cc4F)cc3F)c3c2C(=O)NC3)[nH]1	High affinity nerve growth factor receptor (NTRK1, Homo sapiens, UniProt P04629)	binding, competition with immobilised ligand	pKd	9.00
N=C(N)NCCC[C@H](NC(=O)[C@H](CC(=O)O)NC(=O)[C@H](Cc1c[nH]c2ccccc12)NC(=O)[C@H](CCCNC(=N)N)NC(=O)[C@H](Cc1ccccc1)NC(=O)[C@@H](N)Cc1c[nH]cn1)C(=O)N[C@@H](Cc1ccccc1)C(=O)NCC(=O)O	Melanocortin receptor 4	reporter gene, agonist	pEC50	5.08
O=C(O)CC(=O)C(=O)O	L-lactate dehydrogenase A chain (LDHA, Homo sapiens, UniProt P00338)	binding, fluorescence	pKd	3.19
CSCC[C@H](NC(=O)[C@@H](NC(=O)[C@@H](N)Cc1ccc(O)cc1)C(C)C)C(=O)NCC(=O)N[C@@H](Cc1c[nH]cn1)C(=O)N[C@@H](Cc1ccccc1)C(=O)N[C@@H](CCCNC(=N)N)C(=O)N[C@@H](Cc1c[nH]c2ccccc12)C(=O)N[C@@H](CC(=O)O)C(=O)N[C@@H](CCCNC(=N)N)C(=O)O	Melanocortin receptor 4	reporter gene, agonist	pEC50	6.18
CC[C@H](C)[C@H](NC(=O)[C@H](CO)NC(=O)[C@H](Cc1ccc(O)cc1)NC(=O)[C@H](CC(=O)O)NC(=O)[C@H](CO)NC(=O)[C@@H](NC(=O)[C@H](Cc1ccccc1)NC(=O)[C@@H](NC(=O)CNC(=O)[C@H](CCC(=O)O)NC(=O)[C@H](C)NC(=O)[C@@H](N)Cc1ccc(O)cc1)[C@@H](C)O)[C@@H](C)CC)C(=O)N[C@@H](C)C(=O)N[C@@H](CCSC)C(=O)N[C@@H](CC(=O)O)C(=O)N[C@@H](CCCCN)C(=O)N[C@H](C(=O)N[C@@H](Cc1c[nH]cn1)C(=O)N[C@@H](CCC(N)=O)C(=O)N[C@@H](CCC(N)=O)C(=O)N[C@@H](CC(=O)O)C(=O)N[C@@H](Cc1ccccc1)C(=O)N[C@H](C(=O)N[C@@H](CC(N)=O)C(=O)N[C@@H](Cc1c[nH]c2ccccc12)C(=O)N[C@@H](CC(C)C)C(=O)N[C@@H](CC(C)C)C(=O)N[C@@H](C)C(=O)N[C@@H](CCC(N)=O)C(=O)N[C@@H](CCCCN)C(=O)NCC(=O)N[C@@H](CCCCN)C(=O)N[C@@H](CCCCN)C(=O)N[C@@H](CC(N)=O)C(=O)N[C@@H](CC(=O)O)C(=O)N[C@@H](Cc1c[nH]c2ccccc12)C(=O)N[C@@H](CCCCN)C(=O)N[C@@H](Cc1c[nH]cn1)C(=O)N[C@@H](CC(N)=O)C(=O)N[C@H](C(=O)N[C@H](C(=O)N[C@@H](CCC(N)=O)C(=O)O)[C@@H](C)O)[C@@H](C)CC)C(C)C)[C@@H](C)CC	Glucagon-like peptide 2 receptor (GLP2R, Homo sapiens, UniProt O95838)	reporter gene, agonist, luciferase	pEC50	< 6.00
